For data set [1], the target named is 72 kDa type IV collagenase (Homo sapiens, UniProt P08253). The data set can be described thus: In vitro inhibition of matrix metalloprotease-2 (MMP-2).
The nature of data set [2]: Pharmacokinetic parameters in rats following a single 5 mg/kg oral cassette gavage dose. Type of data set: ADME, organism-based. Also noted: dose 5 mg/kg, route oral. The settings on record: rat, in vivo, read-out: AUC 0-infinity. The method, boiled down: (§1)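 Cassette of 5–7 compounds given together as one oral gavage, 5 mg/kg per compound, methyl cellulose suspension, 3 fasted male Wistar rats (80-90 days old). Heparinized plasma taken by jugular cannula predose to 48 h. LC-MS/MS with LLOQ 10 ng/mL. Noncompartmental analysis of individual rats: Cmax/tmax as observed, t1/2 = 0.693/λz, trapezoidal AUC(0-tldc) extrapolated to infinity.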

For another data set, the target named is T1, Interstitial collagenase (Homo sapiens, UniProt P03956).
T1 sequence (P03956 whole entry): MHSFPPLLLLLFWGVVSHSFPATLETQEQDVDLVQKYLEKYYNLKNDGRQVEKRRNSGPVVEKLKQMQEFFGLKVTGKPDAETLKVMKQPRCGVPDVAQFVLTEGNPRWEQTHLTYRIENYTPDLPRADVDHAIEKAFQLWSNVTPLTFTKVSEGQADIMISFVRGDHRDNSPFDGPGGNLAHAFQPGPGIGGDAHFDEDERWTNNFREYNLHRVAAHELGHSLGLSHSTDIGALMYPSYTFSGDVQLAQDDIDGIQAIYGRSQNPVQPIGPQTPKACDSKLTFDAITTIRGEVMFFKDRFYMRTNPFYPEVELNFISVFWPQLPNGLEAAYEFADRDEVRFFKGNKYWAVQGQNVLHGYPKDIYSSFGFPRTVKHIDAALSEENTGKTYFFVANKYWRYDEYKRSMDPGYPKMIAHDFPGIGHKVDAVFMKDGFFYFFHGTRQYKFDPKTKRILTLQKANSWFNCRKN
Briefly: In vitro inhibition of human recombinant matrix metalloprotease-1 (MMP-1).

The nature of data set [3]: Half life (t1/2) in rats following a single 5 mg/kg oral cassette gavage dose. Type of data set: ADME, organism-based. Also noted: dose 5 mg/kg, route oral. Conditions: rat, in vivo. The gist of the method:
as §1

The nature of data set [4]: Cmax in rat plasma after single 5 mg/kg oral cassette gavage dose. Type of data set: ADME, organism-based. Also noted: dose 5 mg/kg, route oral. The method, boiled down:
as §1

The nature of data set [5]: Concentration in rat plasma 24 hours after single 5 mg/kg oral cassette gavage dose. Type of data set: ADME, organism-based. Also noted: dose 5 mg/kg, route oral. The settings on record: read-out: C24.
Data set [6] is described as follows: AUC in rats following a single 5 mg/kg oral cassette gavage dose. Type of data set: ADME, organism-based. Also noted: dose 5 mg/kg, route oral. Conditions: rat, plasma, read-out: AUC 0-tldc. The gist of the method: as §1
Data set [7] in a line: Time to maximal concentration (tmax) in rats following a single 5 mg/kg oral cassette gavage dose. Type of data set: ADME, organism-based. Also noted: dose 5 mg/kg, route oral. The settings on record: rat, in vivo. The gist of the method:
as §1

The target of another data set is Collagenase 3 (Homo sapiens, UniProt P45452).
A further data set concerns the target Stromelysin-1 (Homo sapiens, UniProt P08254). The data set can be described thus: In vitro inhibition of recombinant human matrix metalloprotease-3 (MMP-3).
In the next data set the target is T2, Matrilysin (Homo sapiens, UniProt P09237).
T2 sequence (P09237 whole entry): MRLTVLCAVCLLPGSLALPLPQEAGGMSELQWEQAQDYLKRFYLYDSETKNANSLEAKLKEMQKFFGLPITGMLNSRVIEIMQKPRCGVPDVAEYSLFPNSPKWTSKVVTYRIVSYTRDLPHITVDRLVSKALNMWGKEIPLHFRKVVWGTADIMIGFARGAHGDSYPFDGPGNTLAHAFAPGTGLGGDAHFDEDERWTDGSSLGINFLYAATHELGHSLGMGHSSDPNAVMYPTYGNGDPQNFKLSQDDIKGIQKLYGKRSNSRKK
The data set can be described thus: In vitro inhibition of matrix metalloprotease-7 (MMP-7).

Data set [8] concerns the target Matrix metalloproteinase-9 (Homo sapiens, UniProt P14780). The data set can be described thus: In vitro inhibition of matrix metalloprotease-9 (MMP-9).

Sequence of 72 kDa type IV collagenase (P08253 whole entry): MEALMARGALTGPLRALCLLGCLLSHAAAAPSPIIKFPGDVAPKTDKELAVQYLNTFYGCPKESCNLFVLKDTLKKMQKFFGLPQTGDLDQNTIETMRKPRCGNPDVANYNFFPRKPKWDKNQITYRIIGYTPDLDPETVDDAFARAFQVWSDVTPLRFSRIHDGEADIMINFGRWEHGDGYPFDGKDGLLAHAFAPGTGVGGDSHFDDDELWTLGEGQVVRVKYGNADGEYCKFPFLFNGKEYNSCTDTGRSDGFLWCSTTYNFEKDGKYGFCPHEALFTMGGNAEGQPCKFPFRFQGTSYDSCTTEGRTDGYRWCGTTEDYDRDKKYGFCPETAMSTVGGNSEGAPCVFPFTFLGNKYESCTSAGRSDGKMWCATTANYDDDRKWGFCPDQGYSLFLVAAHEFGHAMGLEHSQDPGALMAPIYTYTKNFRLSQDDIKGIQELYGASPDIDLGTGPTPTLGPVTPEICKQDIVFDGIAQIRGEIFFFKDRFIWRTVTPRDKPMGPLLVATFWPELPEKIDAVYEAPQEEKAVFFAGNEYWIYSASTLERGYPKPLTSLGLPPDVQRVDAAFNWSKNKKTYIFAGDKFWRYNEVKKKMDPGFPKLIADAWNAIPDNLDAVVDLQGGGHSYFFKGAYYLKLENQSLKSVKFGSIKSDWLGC
Sequence of Matrix metalloproteinase-9 (P14780 whole entry): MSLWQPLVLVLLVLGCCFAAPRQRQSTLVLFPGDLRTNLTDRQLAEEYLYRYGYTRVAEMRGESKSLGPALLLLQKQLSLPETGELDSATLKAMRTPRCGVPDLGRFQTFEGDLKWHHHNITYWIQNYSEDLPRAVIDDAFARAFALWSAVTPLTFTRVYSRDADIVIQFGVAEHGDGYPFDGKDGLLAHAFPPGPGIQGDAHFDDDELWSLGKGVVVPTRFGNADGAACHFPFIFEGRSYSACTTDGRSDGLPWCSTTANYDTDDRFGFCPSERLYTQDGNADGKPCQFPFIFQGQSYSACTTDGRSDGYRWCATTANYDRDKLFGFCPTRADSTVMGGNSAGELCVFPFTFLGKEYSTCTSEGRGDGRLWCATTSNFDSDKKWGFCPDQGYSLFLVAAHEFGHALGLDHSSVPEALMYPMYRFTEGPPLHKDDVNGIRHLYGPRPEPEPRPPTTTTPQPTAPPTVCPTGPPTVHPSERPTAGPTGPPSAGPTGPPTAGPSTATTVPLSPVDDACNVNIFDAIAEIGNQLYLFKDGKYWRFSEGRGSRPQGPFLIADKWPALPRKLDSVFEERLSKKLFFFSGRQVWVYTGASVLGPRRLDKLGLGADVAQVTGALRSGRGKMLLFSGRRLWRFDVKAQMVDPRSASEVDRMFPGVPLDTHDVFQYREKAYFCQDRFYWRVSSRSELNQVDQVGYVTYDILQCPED
Sequence of Stromelysin-1 (P08254 whole entry): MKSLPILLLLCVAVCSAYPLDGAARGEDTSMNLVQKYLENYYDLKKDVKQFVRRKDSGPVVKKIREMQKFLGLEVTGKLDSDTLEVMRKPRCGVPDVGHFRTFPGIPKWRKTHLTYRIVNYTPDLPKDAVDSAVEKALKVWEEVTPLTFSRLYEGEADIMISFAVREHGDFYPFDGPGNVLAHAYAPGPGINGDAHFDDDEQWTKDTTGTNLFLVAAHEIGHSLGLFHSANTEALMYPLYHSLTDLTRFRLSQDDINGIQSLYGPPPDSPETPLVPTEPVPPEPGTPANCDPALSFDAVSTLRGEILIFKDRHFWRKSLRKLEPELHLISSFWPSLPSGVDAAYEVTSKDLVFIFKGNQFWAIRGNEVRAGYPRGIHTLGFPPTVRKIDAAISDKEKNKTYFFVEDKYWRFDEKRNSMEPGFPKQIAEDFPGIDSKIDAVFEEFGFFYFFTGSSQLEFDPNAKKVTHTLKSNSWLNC

For the compound `O=C(O)CNS(=O)(=O)c1ccc(-c2ccc(Br)cc2)cc1`, the IC50 in data set [1] was 0.004 µM; on Interstitial collagenase, 50 µM; against Collagenase 3, 0.026 µM; on Stromelysin-1, 0.01 µM; against Matrilysin, 77 µM; in data set [8] it was 6.7 µM. Further, the AUC was 316 µg·h/mL in [2] and 276 µg·h/mL in data set [6]. The compound further gave a half-life in data set [3] of 15.6 h. The compound also displayed a Cmax in data set [4] of 9960 ng/mL. Also, the concentration at 24 h in data set [5] was 5670 ng/mL. In addition, the Tmax in data set [7] turned out to be 8 h.
Regarding `CC(C)C[C@H](NS(=O)(=O)c1ccc(-c2ccc(Br)cc2)cc1)C(=O)O`, the IC50 was found to be 0.009 µM in data set [1]; 7 µM at Interstitial collagenase; 0.005 µM at Collagenase 3; 0.007 µM at Stromelysin-1; 3.1 µM at Matrilysin; 4.9 µM in [8]. Moreover, the AUC is 1210 µg·h/mL in data set [2] and 578 µg·h/mL in [6]. In data set [3], the half-life was 41.8 h. The Cmax in data set [4] stood at 30700 ng/mL. Also, the concentration at 24 h in data set [5] stood at 12400 ng/mL. For the same compound, the time of peak concentration (Tmax) in data set [7] turned out to be 2.33 h.
With `CC(C)[C@@H](NS(=O)(=O)c1ccc(-c2ccc(C#N)cc2)cc1)C(=O)O`, the half-maximal inhibitory concentration (IC50) in [1] was found to be 0.007 µM; at Interstitial collagenase, 14 µM; against Collagenase 3, 0.053 µM; on Stromelysin-1, 0.005 µM; at Matrilysin it was 19 µM; in [8] it was 3.8 µM. For the same compound, the AUC in data set [2] worked out at 277 µg·h/mL; in [6], 256 µg·h/mL. This compound had a half-life in [3] of 12.8 h. The same compound came in with a Cmax in [4] of 12200 ng/mL. Further, the concentration at 24 h in data set [5] was 4490 ng/mL. Moreover, the Tmax in data set [7] stood at 1.33 h.

By IC50 is commonly meant the concentration at which inhibition is half-maximal. In general, AUC refers to the area under the concentration-time curve, a measure of exposure. Broadly, the half-life is the time in which the quantity being followed falls by half. A higher half-life goes with slow loss. In general, Cmax refers to the peak of the concentration-time curve. As usually defined, the Tmax is the time at which the peak concentration occurs.

The values above are taken from ChEMBL document CHEMBL1133013, “Structure-activity relationships and pharmacokinetic analysis for a series of potent, systemically available biphenylsulfonamide matrix metalloproteinase inhibitors” (J Med Chem, 2000).
